In brackets after ≈: the same amount, converted by molar mass. Activity calls are given as the source filed them. The calls are words filed in the database; no cut-off is given here. Starred links: 1 amine or outer side, 2 acyl side, 3 side chain; linkers in the order of their positions; H or OH if unused. Positions of bridges follow the written chain, without caps; N, C: chain ends. Non-standard residues stand in square brackets, D forms with d. Residues, ends and D or L forms follow the SMILES beside them. *: point of attachment. pTerphenylCO(4''-OnC5H11) = CCCCCOc1ccc(-c2ccc(-c3ccc(C(=O)*)cc3)cc2)cc1; Orn(4R-OH,5R-OH) = O=C([C@H](C[C@@H](O)[C@@H](O)N[*:3])N[*:1])[*:2]; hTyr(3S-OH,4S-OH) = N[C@H](C(=O)O)[C@H](O)[C@@H](O)c1ccc(O)cc1; Pro(3S-OH,4S-Me) = C[C@H]1CN[C@H](C(=O)O)[C@H]1O; Hyp = O=C(O)[C@@H]1C[C@@H](O)CN1

In assay [1] the test system is Nakaseomyces glabratus. In words: Antifungal activity against Candida glabrata isolate 3 by CLSI M27-A3 broth microdilution method. The assay is classed as functional. The procedure, abridged: (§1)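 CLSI M27-A3 broth microdilution in RPMI 1640 buffered to pH 7.0 with MOPS. Starting inoculum 0.5 x 10^3 to 2.5 x 10^3 cells/ml, incubated at 35°C. MIC read as the lowest concentration giving >50% growth reduction versus control. Each isolate tested on at least three occasions.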
(Dilution methods test growth across graded concentrations, often in twofold steps.)

Assay [2] concerns Pichia kudriavzevii. As to the kind of experiment: Fungicidal activity against Candida krusei isolate ATCC 6258 assessed as log reduction in bacterial count at 16 times MIC after 48 hrs by time-kill analysis. Type of assay: functional. The conditions noted are these: isolate ATCC 6258, 48 h. The procedure, abridged: (§2)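 Isolates subcultured twice on SDA, suspended to 0.5 McFarland, giving ~1 x 10^5 to 5 x 10^5 CFU/ml in MOPS-buffered RPMI 1640 (pH 7.0) with or without drug at multiples of MIC (MIC by CLSI M27-A3). Tubes shaken at 35°C with continuous drug. Sampled at 0–48 h, diluted 10-fold and plated on SDA; CFU counted after 48 h at 35°C. Run twice per isolate; means.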

Assay [3] has as its system Nakaseomyces glabratus. In words: Increase in susceptibility to calcofluor white in Candida glabrata isolate 1 assessed as cell wall damage at 4 times MIC after 1 hr relative to control. Type of assay: functional, organism-based. The procedure, abridged: (§3)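 Cells recovered 8 h after a 1-h drug exposure were grown to exponential phase in YPD with 1% glucose and adjusted to OD599 0.1. Undiluted and 10-fold serially diluted cultures were spotted onto YPD plates containing calcofluor white, then incubated at 30°C for 72 h. Growth compared with no-drug control cells; triplicate.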

Assay [4] concerns Candida albicans. In words: Increase in susceptibility to calcofluor white in Candida albicans ATCC 90028 assessed as cell wall damage at 4 times MIC after 1 hr relative to control. Type of assay: functional, organism-based. The procedure, abridged:
as §3

Assay [5] concerns Candida parapsilosis. As to the kind of experiment: Increase in susceptibility to calcofluor white in Candida parapsilosis isolate A assessed as cell wall damage at MIC after 1 hr relative to control. The assay is classed as functional, organism-based. The procedure, abridged: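 Candida given a 1-h anidulafungin pulse in MOPS-buffered RPMI 1640 (pH 7.0) at 35°C, washed three times by centrifugation, and regrown drug-free. Cells collected 8 h later, grown in YPD with 1% glucose to exponential phase, and set to OD599 0.1. Undiluted culture and 10-fold dilutions (4 µl) spotted on YPD plates with calcofluor white, then 30°C for 72 h. Triplicate; compared with no-drug cells.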

Assay [6] deals with Candida albicans. In words: Antifungal activity against Candida albicans isolate 1 assessed as cell wall damage at MIC by Transmission electron microscopy. The assay is classed as functional, organism-based. An outline of the steps: (§4)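 Cells recovered 8 h after a 1-h drug exposure were grown on SDA for 24 h at 35°C. Colonies fixed at 4°C in 0.1 M cacodylate (pH 7.2) with 2% glutaraldehyde and 2% paraformaldehyde, ethanol-dehydrated and embedded in Lowicryl K4M. Thin sections examined by transmission EM.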

The test system of assay [7] is Candida parapsilosis. In words: Fungicidal activity against Candida parapsilosis isolate A assessed as log reduction in bacterial count at 4 times MIC after 48 hrs by time-kill analysis. Type of assay: functional. The conditions noted are these: Lodderomyces parapsilosis. An outline of the steps:
(§5)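 Isolates subcultured twice on SDA, then suspended to 0.5 McFarland and diluted into RPMI 1640 (MOPS, pH 7.0) with or without anidulafungin, giving about 1 x 10^5 to 5 x 10^5 CFU/ml. Tubes were shaken at 35°C. Samples were taken at 0, 2, 4, 8, 12, 24 and 48 h, serially diluted 10-fold, plated on SDA, and CFU counted after 48 h at 35°C. Each isolate was run twice; mean values.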

Assay [8] relates to Candida albicans. As to the kind of experiment: Increase in susceptibility to SDS in Candida albicans ATCC 90028 assessed as cell wall damage at 4 times MIC after 1 hr relative to control. Type of assay: functional, organism-based. The procedure, abridged: (§6)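 Cells recovered 8 h after a 1-h drug exposure were grown in YPD with 1% glucose to exponential phase and adjusted to OD599 0.1. Undiluted culture and 10-fold serial dilutions were spotted onto YPD plates containing SDS (0.01 to 0.04%), then incubated 72 h at 30°C. Growth compared with unexposed control cells; triplicate.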

Assay [9] relates to Nakaseomyces glabratus. As to the kind of experiment: Antifungal activity against Candida glabrata isolate 1 assessed as time period for bacterial growth inhibition at 16 times MIC after 1 hr drug exposure. Type of assay: functional. An outline of the steps: (§7)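 Inoculum of about 1 x 10^5 to 5 x 10^5 CFU/ml in MOPS-buffered RPMI (pH 7.0), shaken at 35°C and exposed to drug for 1 h. Cells then washed and centrifuged three times and resuspended in drug-free warm RPMI. Samples plated on SDA at 0, 2, 4, 8, 12, 24 and 48 h, with CFU counted after 48 h at 35°C. Run twice per isolate; values are means.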

For assay [10], the system named is Candida albicans. In words: Increase in susceptibility to SDS in Candida albicans ATCC 90028 assessed as cell wall damage at MIC after 1 hr relative to control. The assay is classed as functional, organism-based. The procedure, abridged:
as §6

The test system of assay [11] is Nakaseomyces glabratus. In words: Fungicidal activity against Candida glabrata isolate 2 assessed as log reduction in bacterial count at 4 times MIC after 48 hrs by time-kill analysis. To be noted: isolate 2, 48 h. Type of assay: functional. An outline of the steps:
as §2

The test system of assay [12] is Nakaseomyces glabratus. As to the kind of experiment: Increase in susceptibility to calcofluor white in Candida glabrata isolate 1 assessed as cell wall damage at MIC after 1 hr relative to control. The assay is classed as functional, organism-based. An outline of the steps:
as §3

The test system of assay [13] is Candida albicans. In words: Increase in susceptibility to calcofluor white in Candida albicans ATCC 90028 assessed as cell wall damage at MIC after 1 hr relative to control. Type of assay: functional, organism-based. The procedure, abridged:
as §3

Assay [14] concerns Nakaseomyces glabratus. In words: Antifungal activity against Candida glabrata isolate 2 by CLSI M27-A3 broth microdilution method. Type of assay: functional. An outline of the steps:
as §1

In assay [15] the test system is Candida parapsilosis. In words: Fungicidal activity against Candida parapsilosis isolate 1 assessed as log reduction in bacterial count at MIC after 48 hrs by time-kill analysis. Type of assay: functional. To be noted: Lodderomyces parapsilosis, isolate 1, 48 h. An outline of the steps: as §5
The test system of assay [16] is Pichia kudriavzevii. As to the kind of experiment: Increase in susceptibility to calcofluor white in Candida krusei isolate ATCC 6258 assessed as cell wall damage at 16 times MIC after 1 hr relative to control. Type of assay: functional, organism-based. The procedure, abridged: as §3
The subject of assay [17] is Nakaseomyces glabratus. In words: Antifungal activity against Candida glabrata isolate 1 assessed as cell wall damage at MIC by Transmission electron microscopy. The assay is classed as functional, organism-based. An outline of the steps: as §4
The subject of assay [18] is Candida parapsilosis. As to the kind of experiment: Fungicidal activity against Candida parapsilosis isolate S assessed as log reduction in bacterial count at 16 times MIC after drug exposure for 1 hr followed by washout measured after 48 hrs in the absence of drug by PAFE study. Type of assay: functional. The conditions noted are these: Lodderomyces parapsilosis. An outline of the steps:
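Inoculum about 1 x 10^5 to 5 x 10^5 CFU/ml in RPMI 1640 (MOPS, pH 7.0) with drug, shaken at 35°C for 1 h. Cells were then washed and centrifuged at 1,400 x g for 10 min (3 cycles) and resuspended in warm drug-free RPMI. Samples plated on SDA at 0, 2, 4, 8, 12, 24 and 48 h; CFU counted after 48 h at 35°C. Run twice per isolate; means.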

Assay [19] has as its system Pichia kudriavzevii. As to the kind of experiment: Antifungal activity against Candida krusei isolate ATCC 6258 assessed as time period for bacterial growth inhibition at 16 times MIC after 1 hr drug exposure. Type of assay: functional. An outline of the steps: as §7
The test system of assay [20] is Nakaseomyces glabratus. In words: Fungicidal activity against Candida glabrata isolate 3 assessed as log reduction in bacterial count at 4 times MIC after 48 hrs by time-kill analysis. To be noted: isolate 3, 48 h. The assay is classed as functional. An outline of the steps:
as §2

The subject of assay [21] is Candida parapsilosis. In words: Antifungal activity against Candida parapsilosis isolate S by CLSI M27-A3 broth microdilution method. Type of assay: functional. The conditions noted are these: Lodderomyces parapsilosis. The procedure, abridged: as §1

In the case of `CCCCCOc1ccc(-c2ccc(-c3ccc(C(=O)N[C@H]4C[C@@H](O)[C@@H](O)NC(=O)[C@@H]5[C@@H](O)[C@@H](C)CN5C(=O)[C@H]([C@@H](C)O)NC(=O)[C@H]([C@H](O)[C@@H](O)c5ccc(O)cc5)NC(=O)[C@@H]5C[C@@H](O)CN5C(=O)[C@H]([C@@H](C)O)NC4=O)cc3)cc2)cc1` [ANIDULAFUNGIN] ({pTerphenylCO(4''-OnC5H11)}-[Orn(4R-OH,5R-OH)]T[Hyp][hTyr(3S-OH,4S-OH)]T[Pro(3S-OH,4S-Me)]; lactam 1-C), the MIC (commonly the lowest concentration that inhibits growth of the organism) in assay [1] stood at 0.03 µg/mL (≈ 0.0263 µM); in assay [14], 0.03 µg/mL (≈ 0.0263 µM); in assay [21], 1 µg/mL (≈ 0.877 µM). Also, the log reduction in [2] stood at 3.2 log CFU/ml; in assay [7], 3.19 log CFU/ml; in [11], 1.87 log CFU/ml; in [15] it was 1.65 log CFU/ml; in assay [18], 3.05; in assay [20] it was 2.76 log CFU/ml. The result in [3], in [4], in [5], in assay [6], in assay [8] and in assay [10] was Active. The outcome in [12], in [13], in assay [16] and in assay [17] was Active. Further, the Time in assay [9] and in [19] was 8 h in each case.

The record behind these values is ChEMBL document CHEMBL1671655, “Anidulafungin is fungicidal and exerts a variety of postantifungal effects against Candida albicans, C. glabrata, C. parapsilosis, and C. krusei isolates” (2009).
